This is an account of results in ChEMBL document CHEMBL3421608, “Discovery and optimization of a novel series of Dyrk1B kinase inhibitors to explore a MEK resistance hypothesis” (J Med Chem, 2015).

Converted amounts (≈) assume the structure as drawn. The source made the active and inactive calls. The calls are words filed in the database; no cut-off is given here. Some results are limits rather than exact numbers.

Series [1] is described as follows: Oral bioavailability in Wistar Han rat at 3 umol/kg. It is filed as ADME, organism-based. To be noted: in vivo.
A further series concerns A-375. Briefly: Cytotoxicity against human A375 cells at 1.33 uM after 72 hrs by calcein green AM/propidium iodide staining-based assay in presence of AZD6244 relative to control. It is filed as functional, cell-based. The essentials:
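A375 melanoma cells treated with AZD6244 with or without Dyrk1B inhibitor at 1.33 μM for 72 h. Viability by calcein green AM and propidium iodide staining; percentage of dead cells is mean and SEM of at least two separate experiments.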

In series [2] the target is T1, Dual specificity tyrosine-phosphorylation-regulated kinase 2 (Homo sapiens, UniProt Q92630).
T1 sequence (Q92630 whole entry): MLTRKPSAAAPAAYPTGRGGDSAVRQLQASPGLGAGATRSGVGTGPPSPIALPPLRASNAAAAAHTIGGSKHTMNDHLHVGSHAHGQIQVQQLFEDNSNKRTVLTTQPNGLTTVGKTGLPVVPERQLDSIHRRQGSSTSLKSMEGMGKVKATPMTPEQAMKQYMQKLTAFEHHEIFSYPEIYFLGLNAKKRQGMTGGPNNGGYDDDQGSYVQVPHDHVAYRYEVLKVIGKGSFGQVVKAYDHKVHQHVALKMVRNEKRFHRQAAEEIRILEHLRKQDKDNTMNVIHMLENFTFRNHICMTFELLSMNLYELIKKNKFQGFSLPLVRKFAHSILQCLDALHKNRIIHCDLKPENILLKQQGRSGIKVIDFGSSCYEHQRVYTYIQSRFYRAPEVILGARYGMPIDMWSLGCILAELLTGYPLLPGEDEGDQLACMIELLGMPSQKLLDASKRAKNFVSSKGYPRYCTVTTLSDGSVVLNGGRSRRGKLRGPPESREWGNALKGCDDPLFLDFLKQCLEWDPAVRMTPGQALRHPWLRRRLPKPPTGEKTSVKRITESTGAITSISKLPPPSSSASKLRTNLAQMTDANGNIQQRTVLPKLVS
The series is described as follows: Inhibition of Dyrk2 (unknown origin).

Series [3] is described as follows: Intrinsic clearance in Wistar Han rat hepatocytes assessed per 10^6 cells. It is filed as ADME, cell-based, Hepatocyte. The following applies: read-out: CLH. The essentials: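 Intrinsic clearance in Wistar Han rat hepatocytes, expressed as μL/min/1 × 10⁶ cells.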
For series [4], the target named is Insulin-like growth factor 1 receptor (Homo sapiens, UniProt P08069). Briefly: Inhibition of human recombinant N-terminal His6-tagged IGF-1R using fluorescence substrate after 80 mins by caliper off-chip incubation mobility shift assay.
Sequence of Insulin-like growth factor 1 receptor (P08069 31-736 limits assumed): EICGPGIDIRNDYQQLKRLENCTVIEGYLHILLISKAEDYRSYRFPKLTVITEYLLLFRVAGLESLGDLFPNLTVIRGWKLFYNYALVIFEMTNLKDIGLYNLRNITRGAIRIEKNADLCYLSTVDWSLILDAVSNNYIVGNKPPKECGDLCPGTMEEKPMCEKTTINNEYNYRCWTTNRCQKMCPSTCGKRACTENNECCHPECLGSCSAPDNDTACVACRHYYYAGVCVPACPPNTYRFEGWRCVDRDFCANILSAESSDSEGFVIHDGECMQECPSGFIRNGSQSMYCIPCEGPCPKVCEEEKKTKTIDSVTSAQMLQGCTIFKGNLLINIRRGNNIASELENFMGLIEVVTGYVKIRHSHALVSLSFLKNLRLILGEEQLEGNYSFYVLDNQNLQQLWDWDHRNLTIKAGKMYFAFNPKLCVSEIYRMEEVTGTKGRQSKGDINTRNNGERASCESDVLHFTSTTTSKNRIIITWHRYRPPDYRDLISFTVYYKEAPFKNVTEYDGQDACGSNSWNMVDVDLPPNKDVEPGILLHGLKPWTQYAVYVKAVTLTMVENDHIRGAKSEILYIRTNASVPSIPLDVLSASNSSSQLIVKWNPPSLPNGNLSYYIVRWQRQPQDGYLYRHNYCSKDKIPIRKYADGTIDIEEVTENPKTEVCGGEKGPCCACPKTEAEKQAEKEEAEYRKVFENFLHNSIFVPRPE
Sequence of Insulin-like growth factor 1 receptor (P08069 741-1367 limits assumed): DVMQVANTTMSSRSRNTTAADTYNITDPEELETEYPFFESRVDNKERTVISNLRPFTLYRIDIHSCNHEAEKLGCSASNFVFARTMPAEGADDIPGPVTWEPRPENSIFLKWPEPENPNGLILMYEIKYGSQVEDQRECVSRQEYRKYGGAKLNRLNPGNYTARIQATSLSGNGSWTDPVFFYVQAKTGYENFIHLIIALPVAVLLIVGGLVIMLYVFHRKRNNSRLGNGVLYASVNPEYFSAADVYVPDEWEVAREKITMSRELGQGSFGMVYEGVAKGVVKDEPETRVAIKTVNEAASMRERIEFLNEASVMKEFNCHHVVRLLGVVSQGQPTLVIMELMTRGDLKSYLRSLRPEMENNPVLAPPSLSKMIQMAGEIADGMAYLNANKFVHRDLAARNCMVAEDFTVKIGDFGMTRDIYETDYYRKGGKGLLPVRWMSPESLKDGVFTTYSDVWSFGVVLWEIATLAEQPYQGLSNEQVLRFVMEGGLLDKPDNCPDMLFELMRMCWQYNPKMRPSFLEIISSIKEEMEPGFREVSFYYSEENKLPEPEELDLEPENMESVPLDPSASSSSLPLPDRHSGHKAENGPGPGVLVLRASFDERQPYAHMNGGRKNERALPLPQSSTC
Series [5] can be described thus: Clearance in Wistar Han rat plasma at 2 umol/kg. Type of series: ADME, cell-free.
The target in series [6] is Cyclin-dependent kinase 2 (Homo sapiens, UniProt P24941). The series is described as follows: Inhibition of human recombinant full length C-terminal His6-tagged CDK2 expressed in baculovirus infected Sf21 insect cells using fluorescence substrate after 60 mins by caliper off-chip incubation mobility shift assay.
A short description of series [7]: Aqueous solubility of the compound at pH 7.4. It is filed as physicochemical. To be noted: buffer.
Series [8] deals with T2, Dual specificity tyrosine-phosphorylation-regulated kinase 1B (Homo sapiens, UniProt Q9Y463). Briefly: Inhibition of human full length C-terminal c-Myc tagged Dyrk1B phosphorylation overexpressed in monkey COS1 cells after 5 hrs by ELISA. It is filed as cell-based, COS-1. (In general: In an ELISA, binding on a coated surface is turned into a signal by an enzyme label.)
T2 sequence (Q9Y463 whole entry): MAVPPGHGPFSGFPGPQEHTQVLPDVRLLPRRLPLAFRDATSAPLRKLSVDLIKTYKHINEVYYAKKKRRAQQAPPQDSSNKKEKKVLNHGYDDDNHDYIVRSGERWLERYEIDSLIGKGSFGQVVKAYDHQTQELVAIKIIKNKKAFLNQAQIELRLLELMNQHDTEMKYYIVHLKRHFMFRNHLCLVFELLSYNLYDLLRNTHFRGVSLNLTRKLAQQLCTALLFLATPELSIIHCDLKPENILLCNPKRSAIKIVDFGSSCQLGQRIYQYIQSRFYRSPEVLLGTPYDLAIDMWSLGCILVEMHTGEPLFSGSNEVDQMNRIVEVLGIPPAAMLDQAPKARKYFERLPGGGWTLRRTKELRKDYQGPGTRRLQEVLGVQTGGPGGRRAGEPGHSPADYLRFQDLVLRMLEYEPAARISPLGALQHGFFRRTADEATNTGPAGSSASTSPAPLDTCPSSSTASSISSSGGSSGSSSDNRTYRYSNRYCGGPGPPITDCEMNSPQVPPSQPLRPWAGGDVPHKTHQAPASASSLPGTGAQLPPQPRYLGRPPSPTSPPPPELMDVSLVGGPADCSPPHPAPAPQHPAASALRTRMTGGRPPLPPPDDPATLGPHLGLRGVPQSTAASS

Series [9] is described as follows: Permeability across human Caco2 cells. The following applies: caco-2. Type of series: ADME, cell-based. (In general: Caco-2 monolayers are a common model of the intestinal barrier.)
In series [10] the target is T2, Dual specificity tyrosine-phosphorylation-regulated kinase 1B. Briefly: Inhibition of recombinant Dyrk1B (unknown origin) using FITC-Asp-His-Thr-Gly-Phe-Leu-Thr-Glu-Tyr-Val-Ala-Thr-Arg-NH2 as substrate after 60 mins.
Series [11] concerns the target T3, Dual specificity protein kinase TTK (Homo sapiens, UniProt P33981).
T3 sequence (P33981 whole entry): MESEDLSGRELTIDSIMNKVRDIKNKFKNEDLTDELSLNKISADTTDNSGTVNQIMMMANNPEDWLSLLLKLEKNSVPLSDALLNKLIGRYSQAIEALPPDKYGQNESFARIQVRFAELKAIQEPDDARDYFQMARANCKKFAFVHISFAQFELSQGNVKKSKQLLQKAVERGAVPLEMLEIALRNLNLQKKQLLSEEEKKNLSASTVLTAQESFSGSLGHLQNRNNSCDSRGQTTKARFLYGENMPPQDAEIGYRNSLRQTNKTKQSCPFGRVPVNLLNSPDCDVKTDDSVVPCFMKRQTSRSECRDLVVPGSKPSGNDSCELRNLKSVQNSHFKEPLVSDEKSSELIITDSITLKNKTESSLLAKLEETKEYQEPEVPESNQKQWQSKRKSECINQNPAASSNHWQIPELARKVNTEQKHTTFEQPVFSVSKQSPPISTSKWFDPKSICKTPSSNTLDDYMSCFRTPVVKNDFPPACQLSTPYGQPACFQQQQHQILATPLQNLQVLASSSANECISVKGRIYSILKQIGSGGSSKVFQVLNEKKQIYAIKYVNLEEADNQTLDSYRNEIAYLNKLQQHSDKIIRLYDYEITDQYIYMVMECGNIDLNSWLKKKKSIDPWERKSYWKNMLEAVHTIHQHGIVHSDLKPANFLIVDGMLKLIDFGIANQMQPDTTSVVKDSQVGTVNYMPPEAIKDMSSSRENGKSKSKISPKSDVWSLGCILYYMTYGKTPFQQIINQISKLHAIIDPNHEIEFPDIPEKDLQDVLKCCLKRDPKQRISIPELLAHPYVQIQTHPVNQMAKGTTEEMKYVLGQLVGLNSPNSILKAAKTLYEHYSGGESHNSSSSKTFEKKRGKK
The series is described as follows: Inhibition of human wild-type TTK (514 to 795) expressed in insect sf9 cells.

On to `COc1cc(N2CCN(C)CC2)ccc1Nc1nccc(-c2cn(C)c3cnccc23)n1`, for which the bioavailability in series [1] was 22%. Besides, the result with A-375 was inactive. Also, the values for the IC50 in series [2], in series [4] and in [6] were 190 nM, 779 nM and 4470 nM, respectively. The hepatocyte CLint in series [3] was determined as 18 µL/min/1e6 cells. The molecule further showed a clearance in series [5] of 27 mL/min/kg. For the same molecule, the solubility in series [7] is more than 755 µM.
As to `Cn1cc(-c2ccnc(-c3ccc(S(C)(=O)=O)cc3)n2)c2ccncc21`, the bioavailability in [1] turned out to be 37%. For the same molecule, in series [3], the hepatocyte CLint is 8 µL/min/1e6 cells. Moreover, the IC50 in [4] is more than 10000 nM; in series [8] it was 810 nM; in [10] it was 12 nM; in series [6], more than 100000 nM. Also, the permeability entry in [9] is listed as “permeable”. The molecule also returned a clearance in [5] of 23 mL/min/kg. Further, the concentration in solution in series [7] (solubility) was 2 µM (≈ 0.729 µg/mL).
Take `COc1cc(OC2CCN(C)CC2)ccc1Nc1nccc(-c2c[nH]c3cnccc23)n1`: the results for the IC50 in series [11], in [4] and in series [10] were 20 nM, 3300 nM and 140 nM, respectively.

A word on the bioavailability: it is dose-corrected exposure relative to a reference, in per cent. Broadly, the IC50 is the concentration needed to halve the response being measured. Broadly, the clearance is the volume of plasma or blood freed of the substance per unit of time. By solubility is commonly meant the dissolved amount per volume that the medium holds.
